Positions count from the first letter of the chain named.
Experiments:
P2X1 receptor D170A = molecular target: T1, P2X1 receptor D170A (Homo sapiens, UniProt P51575, D170A); experiment: Calcium ion influx assay; type: cell-based
T1 sequence (P51575 1-399 D170A): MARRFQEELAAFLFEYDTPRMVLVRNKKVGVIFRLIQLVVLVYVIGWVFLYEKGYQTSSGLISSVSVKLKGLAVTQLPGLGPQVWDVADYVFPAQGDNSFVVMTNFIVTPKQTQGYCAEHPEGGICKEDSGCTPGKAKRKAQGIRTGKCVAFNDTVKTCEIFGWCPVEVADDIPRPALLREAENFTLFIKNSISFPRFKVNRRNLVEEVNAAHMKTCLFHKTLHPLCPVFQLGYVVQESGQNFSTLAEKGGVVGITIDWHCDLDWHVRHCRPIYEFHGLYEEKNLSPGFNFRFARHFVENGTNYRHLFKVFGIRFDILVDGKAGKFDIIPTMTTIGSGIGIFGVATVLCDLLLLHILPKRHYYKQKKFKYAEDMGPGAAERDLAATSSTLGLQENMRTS
How it was run: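 Tetracycline-induced (150 ng/mL, 2 days) stable HEK293 Flp-In T-REx cells at 15,000 cells/well, loaded with Fluo-8 for 1 h at 37 °C in probenecid-containing HEPES buffer, pH 7.4. Then 30 min buffer incubation, 20 s baseline, agonist addition and 2 min reading (ex 485/em 525 nm). Max-minus-min fluorescence normalised to 10 µM ionomycin, rescaled 0–100. Constrained four-parameter fit; EC50 per experiment; four independent experiments, triplicate.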

P2X1 receptor D97A = molecular target: T2, P2X1 receptor D97A (Homo sapiens, UniProt P51575, D97A); experiment: Saturation radioligand binding with [3H]-α,β-methylene ATP
T2 sequence (P51575 1-399 D97A): T1 sequence (P51575 1-399 D170A) with D97A, A170D
How it was run: (§1)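 Whole HEK293 Flp-In T-REx cells stably expressing receptor, tetracycline-induced (150 ng/ml, 2 days), 15,000 cells/well, washed in HEPES binding buffer pH 7.4 with Ca2+/Mg2+. Increasing [3H]-α,β-methylene ATP added, 3 h room temperature with gentle agitation; non-specific binding with 10 μM ATP. Ice-cold 0.9% NaCl washes, scintillation counting (CCPM). Specific binding fitted one-site; values above 300 nM termed not defined.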

P2X1 receptor K136W = molecular target: T3, P2X1 receptor K136W (Homo sapiens, UniProt P51575, K136W); experiment: as above
T3 sequence (P51575 1-399 K136W): T1 sequence (P51575 1-399 D170A) with K136W, A170D
How it was run: as §1

P2X1 receptor E122A = molecular target: T4, P2X1 receptor E122A (Homo sapiens, UniProt P51575, E122A); experiment: Saturation radioligand binding with [3H]-α,β-methylene ATP
T4 sequence (P51575 1-399 E122A): T1 sequence (P51575 1-399 D170A) with E122A, A170D

P2X1 receptor F188L = molecular target: T5, P2X1 receptor F188L (Homo sapiens, UniProt P51575, F188L); experiment: Calcium ion influx assay; type: cell-based; details: maximal α,β-methylene ATP
T5 sequence (P51575 1-399 F188L): T1 sequence (P51575 1-399 D170A) with A170D, F188L

P2X1 receptor R139A = molecular target: T6, P2X1 receptor R139A (Homo sapiens, UniProt P51575, R139A); experiment: Saturation radioligand binding with [3H]-α,β-methylene ATP
T6 sequence (P51575 1-399 R139A): T1 sequence (P51575 1-399 D170A) with R139A, A170D
How it was run: as §1

For Nc1ncnc2c1ncn2[C@@H]1O[C@H](COP(=O)(O)CP(=O)(O)OP(=O)(O)O)[C@@H](O)[C@H]1O [α,β-methylene ATP], the “fold decrease in potency compared to WT-P2X1” value (P2X1 receptor D170A) was 58 fold, the “binding affinity compared to WT-P2X1” value (P2X1 receptor D97A) was “similar” and the “binding affinity compared to WT-P2X1” value (P2X1 receptor K136W) was “similar”. The “binding affinity compared to WT-P2X1” value (P2X1 receptor E122A) was “beyond the threshold that could be accurately measured”, the “time to achieve 50% decay, times WT-P2X1” value (P2X1 receptor F188L) was “approximately 1.5 times” and the “fold decrease in affinity compared to WT-P2X1” value (P2X1 receptor R139A) was 6 fold.
